Values after ≈ are worked out from the molar mass of the structure shown.
How the values were obtained:
[1] = system: Streptococcus pneumoniae; experiment: Minimal inhibitory concentration against Streptococcus pneumoniae PU7; assay type: functional
Method in brief: (§1)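 Agar dilution method. Each plate was spot-inoculated with 1 µL spots, about 10^6 CFU per spot. Plates were incubated 18-24 h at 37 °C.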

[2] = system: Haemophilus influenzae; experiment: Minimal inhibitory concentration against Haemophilus influenzae Q1; assay type: functional; method in brief: as §1
[3] = system: Streptococcus pyogenes; experiment: Minimal inhibitory concentration against Streptococcus pyogenes CN10; assay type: functional; method in brief: as §1
[4] = system: Moraxella catarrhalis; experiment: Minimal inhibitory concentration of compound against Moraxella catarrhalis 1502; assay type: functional; method in brief: as §1
[5] = system: Staphylococcus aureus; experiment: Minimal inhibitory concentration against Staphylococcus aureus Oxford NCTC 6571; assay type: functional; method in brief: as §1
[6] = system: Streptococcus pyogenes; experiment: Minimal inhibitory concentration of compound against Streptococcus pyogenes BCA; assay type: functional; method in brief: as §1
[7] = system: Haemophilus influenzae; experiment: Minimal inhibitory concentration against Haemophilus influenzae H128; assay type: functional; method in brief: as §1
[8] = system: Moraxella catarrhalis; experiment: Minimal inhibitory concentration of compound against Moraxella catarrhalis H; assay type: functional; method in brief: as §1
[9] = system: Haemophilus influenzae; experiment: Minimal inhibitory concentration against Haemophilus influenzae WY21; assay type: functional; method in brief: as §1
[10] = system: Streptococcus pneumoniae; experiment: Minimal inhibitory concentration of compound against Streptococcus pneumoniae 1629; assay type: functional; method in brief: as §1
[11] = system: Streptococcus pneumoniae; experiment: Minimal inhibitory concentration of compound against Streptococcus pneumoniae PU7; No bacterial growth; assay type: functional, organism-based; method in brief: as §1
[12] = system: Staphylococcus aureus; experiment: Minimal inhibitory concentration of compound against Staphylococcus aureus Russell; assay type: functional; method in brief: as §1
[13] = system: Moraxella catarrhalis; experiment: Minimal inhibitory concentration of compound against Moraxella catarrhalis 1502; No bacterial growth; assay type: functional, organism-based; method in brief: as §1

Compound	MIC [1] [µg/mL]	MIC [2] [µg/mL]	MIC [3] [µg/mL]	MIC [4] [µg/mL]	MIC [5] [µg/mL]	MIC [6] [µg/mL]	MIC [7] [µg/mL]	MIC [8] [µg/mL]	MIC [9] [µg/mL]	MIC [10] [µg/mL]	MIC [11]	MIC [12] [µg/mL]	MIC [13]
CCOC(=O)Oc1cnc(/C=C(\C)C[C@@H]2OC[C@H](C[C@@H]3O[C@H]3[C@@H](C)[C@H](C)O)[C@@H](O)[C@H]2O)o1	> 128	32 (≈ 70.3 µM)	> 128	32 (≈ 70.3 µM)	> 128								
C/C(=C\c1ncc(/C=C/C(=O)[O-])o1)C[C@@H]1OC[C@H](C[C@@H]2O[C@H]2[C@@H](C)[C@H](C)O)[C@@H](O)[C@H]1O.[Na+]	64	16	64	16	64								
C/C(=C\C(=O)OCCCCCCCCC(=O)O)C[C@@H]1OC[C@H](C[C@@H]2O[C@H]2[C@@H](C)[C@H](C)O)[C@@H](O)[C@H]1O [MUPIROCIN]	0.25 (≈ 0.499 µM)	0.03 (≈ 0.0599 µM)	0.13 (≈ 0.26 µM)	0.25 (≈ 0.499 µM)	0.25 (≈ 0.499 µM)								
COC(=O)/C=C/c1cnc(/C=C(\C)C[C@@H]2OC[C@H](C[C@@H]3O[C@H]3[C@@H](C)[C@H](C)O)[C@@H](O)[C@H]2O)o1	1 (≈ 2.21 µM)	0.5 (≈ 1.11 µM)			2 (≈ 4.43 µM)	4 (≈ 8.86 µM)							
C/C(=C\c1ncc(C2SCCCS2)o1)C[C@@H]1OC[C@H](C[C@@H]2O[C@H]2[C@@H](C)[C@H](C)O)[C@@H](O)[C@H]1O	4 (≈ 8.24 µM)	1 (≈ 2.06 µM)	1 (≈ 2.06 µM)	0.5 (≈ 1.03 µM)	1 (≈ 2.06 µM)								
C/C(=C\c1ncc(N(C)c2ccccc2)o1)C[C@@H]1OC[C@H](C[C@@H]2O[C@H]2[C@@H](C)[C@H](C)O)[C@@H](O)[C@H]1O	32 (≈ 67.7 µM)		16 (≈ 33.9 µM)	32 (≈ 67.7 µM)	16 (≈ 33.9 µM)		16 (≈ 33.9 µM)						
C/C(=C\c1ncc(Oc2ccccc2)o1)C[C@@H]1OC[C@H](C[C@@H]2O[C@H]2[C@@H](C)[C@H](C)O)[C@@H](O)[C@H]1O	16 (≈ 34.8 µM)		8 (≈ 17.4 µM)	16 (≈ 34.8 µM)	8 (≈ 17.4 µM)		8 (≈ 17.4 µM)						
C/C(=C\c1ncc(N2CCCCC2)o1)C[C@@H]1OC[C@H](C[C@@H]2O[C@H]2[C@@H](C)[C@H](C)O)[C@@H](O)[C@H]1O	8 (≈ 17.8 µM)	0.5 (≈ 1.11 µM)	4 (≈ 8.88 µM)		8 (≈ 17.8 µM)			8 (≈ 17.8 µM)					
COC(=O)c1nc(/C=C(\C)C[C@@H]2OC[C@H](C[C@@H]3O[C@H]3[C@@H](C)[C@H](C)O)[C@@H](O)[C@H]2O)oc1OC	> 128	128 (≈ 281 µM)	> 128	> 128	> 128								
CCc1cnc(/C=C(\C)C[C@@H]2OC[C@H](C[C@@H]3O[C@H]3[C@@H](C)[C@H](C)O)[C@@H](O)[C@H]2O)o1	16 (≈ 40.5 µM)	2 (≈ 5.06 µM)		16 (≈ 40.5 µM)	2 (≈ 5.06 µM)								
C/C(=C\c1ncc(CCCC(=O)[O-])o1)C[C@@H]1OC[C@H](C[C@@H]2O[C@H]2[C@@H](C)[C@H](C)O)[C@@H](O)[C@H]1O.[Na+]	64		64	32	32				8				
C/C(=C\c1ncco1)C[C@@H]1OC[C@H](C[C@@H]2O[C@H]2[C@@H](C)[C@H](C)O)[C@@H](O)[C@H]1O		2 (≈ 5.44 µM)	32 (≈ 87.1 µM)	4 (≈ 10.9 µM)	16 (≈ 43.5 µM)					128 (≈ 348 µM)			
CCSc1cnc(/C=C(\C)C[C@@H]2OC[C@H](C[C@@H]3O[C@H]3[C@@H](C)[C@H](C)O)[C@@H](O)[C@H]2O)o1	8 (≈ 18.7 µM)	1 (≈ 2.34 µM)	4 (≈ 9.36 µM)	8 (≈ 18.7 µM)	8 (≈ 18.7 µM)								
COC(=O)/C=C\c1cnc(/C=C(\C)C[C@@H]2OC[C@H](C[C@@H]3O[C@H]3[C@@H](C)[C@H](C)O)[C@@H](O)[C@H]2O)o1	16 (≈ 35.4 µM)		16 (≈ 35.4 µM)	8 (≈ 17.7 µM)	8 (≈ 17.7 µM)				0.25 (≈ 0.554 µM)				
C/C(=C\c1ncc(CO)o1)C[C@@H]1OC[C@H](C[C@@H]2O[C@H]2[C@@H](C)[C@H](C)O)[C@@H](O)[C@H]1O		2 (≈ 5.03 µM)	32 (≈ 80.5 µM)	8 (≈ 20.1 µM)	32 (≈ 80.5 µM)						No growth		
C/C(=C\c1ncc(Sc2ccccc2)o1)C[C@@H]1OC[C@H](C[C@@H]2O[C@H]2[C@@H](C)[C@H](C)O)[C@@H](O)[C@H]1O	32 (≈ 67.3 µM)	8 (≈ 16.8 µM)	4 (≈ 8.41 µM)	8 (≈ 16.8 µM)								16 (≈ 33.6 µM)	
COC(=O)CCCCCCCCc1cnc(/C=C(\C)C[C@@H]2OC[C@H](C[C@@H]3O[C@H]3[C@@H](C)[C@H](C)O)[C@@H](O)[C@H]2O)o1	8 (≈ 14.9 µM)	4 (≈ 7.44 µM)	4 (≈ 7.44 µM)	64 (≈ 119 µM)	4 (≈ 7.44 µM)								
COC(=O)c1cnc(/C=C(\C)C[C@@H]2OC[C@H](C[C@@H]3O[C@H]3[C@@H](C)[C@H](C)O)[C@@H](O)[C@H]2O)o1	8 (≈ 18.8 µM)	1 (≈ 2.35 µM)	8 (≈ 18.8 µM)	8 (≈ 18.8 µM)	4 (≈ 9.4 µM)								
CCOc1cnc(/C=C(\C)C[C@@H]2OC[C@H](C[C@@H]3O[C@H]3[C@@H](C)[C@H](C)O)[C@@H](O)[C@H]2O)o1	2 (≈ 4.86 µM)	0.5 (≈ 1.22 µM)	2 (≈ 4.86 µM)	4 (≈ 9.72 µM)	2 (≈ 4.86 µM)								
COC(=O)CCCc1cnc(/C=C(\C)C[C@@H]2OC[C@H](C[C@@H]3O[C@H]3[C@@H](C)[C@H](C)O)[C@@H](O)[C@H]2O)o1	4 (≈ 8.56 µM)		0.5 (≈ 1.07 µM)	2 (≈ 4.28 µM)	1 (≈ 2.14 µM)				1 (≈ 2.14 µM)				
C/C(=C\c1ncc([S+]([O-])c2ccccc2)o1)C[C@@H]1OC[C@H](C[C@@H]2O[C@H]2[C@@H](C)[C@H](C)O)[C@@H](O)[C@H]1O (stereo partly drawn)	16 (≈ 32.5 µM)	2 (≈ 4.07 µM)	4 (≈ 8.14 µM)	16 (≈ 32.5 µM)	16 (≈ 32.5 µM)								
C/C(=C\c1ncc(C=O)o1)C[C@@H]1OC[C@H](C[C@@H]2O[C@H]2[C@@H](C)[C@H](C)O)[C@@H](O)[C@H]1O	64 (≈ 162 µM)	4 (≈ 10.1 µM)	16 (≈ 40.5 µM)	8 (≈ 20.2 µM)	2 (≈ 5.06 µM)								
CC[S+]([O-])c1cnc(/C=C(\C)C[C@@H]2OC[C@H](C[C@@H]3O[C@H]3[C@@H](C)[C@H](C)O)[C@@H](O)[C@H]2O)o1 (stereo partly drawn)	4 (≈ 9.02 µM)	0.13 (≈ 0.293 µM)	8 (≈ 18 µM)		8 (≈ 18 µM)			16 (≈ 36.1 µM)					
C/C(=C\c1ncc(C(=O)[O-])o1)C[C@@H]1OC[C@H](C[C@@H]2O[C@H]2[C@@H](C)[C@H](C)O)[C@@H](O)[C@H]1O.[Na+]	> 128	> 128	> 128	> 128	> 128								
CCCCc1cnc(/C=C(\C)C[C@@H]2OC[C@H](C[C@@H]3O[C@H]3[C@@H](C)[C@H](C)O)[C@@H](O)[C@H]2O)o1	4 (≈ 9.44 µM)	1 (≈ 2.36 µM)	0.5 (≈ 1.18 µM)	4 (≈ 9.44 µM)	1 (≈ 2.36 µM)								
COC(=O)c1nc(/C=C(\C)C[C@@H]2OC[C@H](C[C@@H]3O[C@H]3[C@@H](C)[C@H](C)O)[C@@H](O)[C@H]2O)oc1N1CCCCC1	32 (≈ 62.9 µM)	2 (≈ 3.93 µM)	128 (≈ 252 µM)		16 (≈ 31.5 µM)								No growth
C/C(=C\c1ncc(CCCCCCCCC(=O)[O-])o1)C[C@@H]1OC[C@H](C[C@@H]2O[C@H]2[C@@H](C)[C@H](C)O)[C@@H](O)[C@H]1O.[Na+]	4	4	1	8	4								

Reference: ChEMBL document CHEMBL1129661, “The chemistry of Pseudomonic acid. 15. Synthesis and antibacterial activity of a series of 5-alkyl, 5-alkenyl, and 5-heterosubstituted oxazoles” (1996)
